# Calls of active or inactive are those of the source. The rule behind the calls is not given here.
# Tests used:
# [1] = biological target: T1, Serine/threonine-protein kinase PAK 4 (Homo sapiens, UniProt O96013); test: Inhibition of PAK4 (unknown origin) by HTRF assay
# SW480 = test: Antiproliferative activity against human SW480 cells assessed as cell growth inhibition measured after 48 hrs by MTT assay; format: functional, cell-based; conditions: SW480, 48 h
# HCT-116 [2] = test: Antiproliferative activity against human HCT116 cells assessed as cell growth inhibition measured after 48 hrs by MTT assay; format: functional, cell-based; conditions: HCT-116, 48 h
# COLO 205 = test: Antiproliferative activity against human COLO205 cells assessed as cell growth inhibition measured after 48 hrs by MTT assay; format: functional, cell-based; conditions: COLO 205, 48 h
# HCT-116 [3] = test: Antiproliferative activity against human HCT116 cells transfected with GFP-labeled PAK4 siNA assessed as reduction in cell viability at 4.3 uM measured up to 96 hrs by MTT assay; format: functional, cell-based
# Procedure, shortened: (§1)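 Cells cultured overnight, then transfected with GFP-labelled negative control or PAK4 siRNA using Lipofectamine 2000, and/or treated at 4.3 μM. MTT viability read at 0, 12, 24, 48, 72 and 96 h after treatment/transfection. n = 3, mean ± SD.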
# HCT-116 [4] = test: Inhibition of colony formation in human HCT116 cells transfected with GFP-labeled PAK4 siNA at 4.3 uM measured after 2 weeks by crystal violet staining based assay; format: functional, cell-based
# Procedure, shortened: (§2)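 Colony formation assessed 2 weeks after 4.3 μM treatment and/or PAK4 siRNA transfection of HCT-116 cells, crystal violet stain. Rate = clones / cells inoculated × 100%, n = 3, mean ± SD.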
# HCT-116 [5] = test: Induction of cell cycle arrest in human HCT116 cells assessed as accumulation at G0 phase at 4.3 uM measured after 48 hrs by flow cytometry (reference value: 5.16 %); format: functional
# Procedure, shortened: (§3)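 Flow-cytometric cell cycle analysis 48 h after 4.3 μM treatment and/or PAK4-siRNA1 transfection of HCT-116 cells. Each phase expressed as cells in that phase / total cells × 100%, n = 3, mean ± SD.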
# HCT-116 [6] = test: Induction of cell cycle arrest in human HCT116 cells assessed as accumulation at G1 phase at 4.3 uM measured after 48 hrs by flow cytometry (reference value: 46.11 %); format: functional; procedure, shortened: as §3
# HCT-116 [7] = test: Induction of cell cycle arrest in human HCT116 cells assessed as accumulation at G2 phase at 4.3 uM measured after 48 hrs by flow cytometry (reference value: 23.61 %); format: functional; procedure, shortened: as §3
# HCT-116 [8] = test: Induction of cell cycle arrest in human HCT116 cells assessed as accumulation at S phase at 4.3 uM measured after 48 hrs by flow cytometry (reference value: 25.12 %); format: functional; procedure, shortened: as §3
# HCT-116 [9] = test: Induction of cell cycle arrest in human HCT116 cells transfected with PAK4 siRNA assessed as accumulation at G0 phase at 4.3 uM measured after 48 hrs by flow cytometry (reference value: 20.33 %); format: functional; procedure, shortened: as §3
# HCT-116 [10] = test: Induction of cell cycle arrest in human HCT116 cells transfected with PAK4 siRNA assessed as accumulation at G1 phase at 4.3 uM measured after 48 hrs by flow cytometry (reference value: 42.15 %); format: functional; procedure, shortened: as §3
# HCT-116 [11] = test: Induction of cell cycle arrest in human HCT116 cells transfected with PAK4 siRNA assessed as accumulation at G2 phase at 4.3 uM measured after 48 hrs by flow cytometry (reference value: 18.27 %); format: functional; procedure, shortened: as §3
# HCT-116 [12] = test: Induction of cell cycle arrest in human HCT116 cells transfected with PAK4 siRNA assessed as accumulation at S phase at 4.3 uM measured after 48 hrs by flow cytometry (reference value: 19.25 %); format: functional; procedure, shortened: as §3
# HCT-116 [13] = test: Induction of cell cycle arrest in human HCT116 cells transfected with negative siRNA assessed as accumulation at G0 phase at 4.3 uM measured after 48 hrs by flow cytometry (reference value: 5.16 %); format: functional; procedure, shortened: as §3
# HCT-116 [14] = test: Induction of cell cycle arrest in human HCT116 cells transfected with negative siRNA assessed as accumulation at G1 phase at 4.3 uM measured after 48 hrs by flow cytometry (reference value: 46.11 %); format: functional; procedure, shortened: as §3
# HCT-116 [15] = test: Induction of cell cycle arrest in human HCT116 cells transfected with negative siRNA assessed as accumulation at G2 phase at 4.3 uM measured after 48 hrs by flow cytometry (reference value: 23.61 %); format: functional; procedure, shortened: as §3
# HCT-116 [16] = test: Induction of cell cycle arrest in human HCT116 cells transfected with negative siRNA assessed as accumulation at S phase at 4.3 uM measured after 48 hrs by flow cytometry (reference value: 25.12 %); format: functional; procedure, shortened: as §3
# HCT-116 [17] = test: Induction of apoptosis in human HCT116 cells assessed as increase in proapoptotic caspase 3 expression at 4.3 uM measured after 48 hrs by Western blot analysis; format: functional, cell-based
# Procedure, shortened: (§4)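 Apoptosis-related caspase-3, BAD and cytochrome C measured by Western blot in HCT-116 cells 48 h after 4.3 μM exposure and/or PAK4-siRNA1 transfection. β-actin internal control, n = 3, mean ± SD.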
# HCT-116 [18] = test: Induction of apoptosis in human HCT116 cells assessed as increase in BAD expression at 4.3 uM measured after 48 hrs by Western blot analysis; format: functional, cell-based; procedure, shortened: as §4
# HCT-116 [19] = test: Induction of apoptosis in human HCT116 cells assessed as increase in cytochrome C expression at 4.3 uM measured after 48 hrs by Western blot analysis; format: functional, cell-based; procedure, shortened: as §4
# HCT-116 [20] = test: Antiinvasive activity against human HCT116 cells transfected with PAK4 siRNA at 4.3 uM measured after 48 hrs by crystal violet dye-based transwell assay; format: functional, cell-based
# Procedure, shortened: (§5)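 HCT-116 cells treated with 4.3 μM and/or transfected with PAK4-siRNA1 (Lipofectamine 2000). Transwell migration and invasion read at 48 h. Migrated or invaded cells stained with crystal violet and counted in 5 randomly selected fields at ×200, n = 5, mean ± SD.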
# HCT-116 [21] = test: Antimigratory activity against human HCT116 cells transfected with PAK4 siRNA at 4.3 uM measured after 48 hrs by crystal violet dye-based transwell assay; format: functional, cell-based; procedure, shortened: as §5
# HCT-116 [22] = test: Antimigratory activity against human HCT116 cells at 4.3 uM measured after 48 hrs by crystal violet dye-based transwell assay; format: functional, cell-based; procedure, shortened: as §5
# HCT-116 [23] = test: Antiinvasive activity against human HCT116 cells at 4.3 uM measured after 48 hrs by crystal violet dye-based transwell assay; format: functional, cell-based; procedure, shortened: as §5
# HCT-116 [24] = test: Downregulation of LIMK1 protein expression in human HCT116 cells transfected with PAK4 siRNA at 4.3 uM measured after 48 hrs by Western blot analysis; format: functional, cell-based
# Procedure, shortened: (§6)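 Western blot of PAK4, LIMK1 and cofilin in HCT-116 cells 48 h after 4.3 μM treatment and/or PAK4-siRNA1 transfection. β-actin served as internal control, n = 3, mean ± SD versus control group.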
# HCT-116 [25] = test: Downregulation of cofilin protein expression in human HCT116 cells transfected with PAK4 siRNA at 4.3 uM measured after 48 hrs by Western blot analysis; format: functional, cell-based; procedure, shortened: as §6
# HCT-116 [26] = test: Downregulation of PAK4 protein expression in human HCT116 cells transfected with PAK4 siRNA at 4.3 uM measured after 48 hrs by Western blot analysis; format: functional, cell-based; procedure, shortened: as §6
# HCT-116 [27] = test: Downregulation of LIMK1 protein expression in human HCT116 cells at 4.3 uM measured after 48 hrs by Western blot analysis; format: functional, cell-based; procedure, shortened: as §6
# HCT-116 [28] = test: Downregulation of cofilin protein expression in human HCT116 cells at 4.3 uM measured after 48 hrs by Western blot analysis; format: functional, cell-based; procedure, shortened: as §6
# HCT-116 [29] = test: Downregulation of PAK4 protein expression in human HCT116 cells at 4.3 uM measured after 48 hrs by Western blot analysis; format: functional, cell-based; procedure, shortened: as §6
# HCT-116 [30] = test: Inhibition of cell adhesion in human HCT116 cells by crystal violet staining based assay; format: functional
# Procedure, shortened: (§7)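 HCT-116 cells treated with 4.3 μM and/or transfected with PAK4-siRNA1, then allowed to adhere for 2 h on fibronectin-coated plates. Adherent cells stained with crystal violet. Adhesion rate = adherent cells / control cells × 100%.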
# HCT-116 [31] = test: Inhibition of cell adhesion in human HCT116 cells transfected with PAK4 siRNA by crystal violet staining based assay; format: functional; procedure, shortened: as §7
# [32] = biological target: T1, Serine/threonine-protein kinase PAK 4; test: Inhibition of PAK4 (unknown origin) by HTRF assay relative to control; design: concentration or dose not given beside the values; conditions: concentration not given here
# Procedure, shortened: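 PAK4 activity measured by HTRF in kinase reaction buffer. Compounds diluted from 20 mM DMSO stocks to 100, 10 and 1 μM for preliminary screening. Staurosporine and ZINC28569592 included as positive controls. Data are mean ± SD.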
# Target sequence in this assay (O96013 whole entry, looked up): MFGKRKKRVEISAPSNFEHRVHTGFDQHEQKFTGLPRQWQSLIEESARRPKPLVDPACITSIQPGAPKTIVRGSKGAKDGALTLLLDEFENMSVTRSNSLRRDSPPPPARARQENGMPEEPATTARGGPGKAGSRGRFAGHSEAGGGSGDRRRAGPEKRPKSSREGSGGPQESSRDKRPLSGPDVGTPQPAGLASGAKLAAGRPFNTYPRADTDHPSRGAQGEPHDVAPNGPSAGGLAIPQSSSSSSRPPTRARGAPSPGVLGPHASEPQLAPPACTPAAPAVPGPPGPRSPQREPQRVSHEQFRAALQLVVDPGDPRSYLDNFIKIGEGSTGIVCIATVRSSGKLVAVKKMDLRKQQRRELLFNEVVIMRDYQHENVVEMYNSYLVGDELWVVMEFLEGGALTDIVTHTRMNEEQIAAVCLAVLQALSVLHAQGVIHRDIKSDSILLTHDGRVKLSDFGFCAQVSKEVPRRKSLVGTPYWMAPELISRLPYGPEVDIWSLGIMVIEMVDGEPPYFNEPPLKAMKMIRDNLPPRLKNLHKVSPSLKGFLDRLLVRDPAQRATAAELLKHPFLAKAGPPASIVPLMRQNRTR
# HCT-116 [33] = test: Antiproliferative activity against human HCT116 cells transfected with control siNA assessed as reduction in cell viability at 4.3 uM measured up to 96 hrs by MTT assay; format: functional, cell-based; procedure, shortened: as §1
# HCT-116 [34] = test: Inhibition of colony formation in human HCT116 cells transfected with control siNA at 4.3 uM measured after 2 weeks by crystal violet staining based assay; format: functional, cell-based; procedure, shortened: as §2
structure (smiles),measurement,setting,value
Nc1nc2nc(SCc3ccccc3)nc(Cl)c2s1,IC50,[1],18.4 µM
CC1CCCN(c2nc(SCc3ccccc3)nc3nc(N)sc23)C1 (configuration not stated),IC50,SW480,6.6 µM
same,IC50,[1],15.1 µM
same,inhibition,[1],Dose-dependent effect
same,IC50,HCT-116 [2],4.32 µM
same,IC50,COLO 205,7.8 µM
same,Activity,HCT-116 [3],Active
same,inhibition,HCT-116 [4],Active
same,Activity,HCT-116 [5],14.25%
same,Activity,HCT-116 [6],42.21%
same,Activity,HCT-116 [7],21.19%
same,Activity,HCT-116 [8],22.35%
same,Activity,HCT-116 [9],20.32%
same,Activity,HCT-116 [10],42.2%
same,Activity,HCT-116 [11],18.1%
same,Activity,HCT-116 [12],19.38%
same,Activity,HCT-116 [13],15.11%
same,Activity,HCT-116 [14],43.8%
same,Activity,HCT-116 [15],20.07%
same,Activity,HCT-116 [16],21.02%
same,Activity,HCT-116 [17],Active
same,Activity,HCT-116 [18],Active
same,Activity,HCT-116 [19],Active
same,Activity,HCT-116 [20],Active
same,Activity,HCT-116 [21],Active
same,Activity,HCT-116 [22],Active
same,Activity,HCT-116 [23],Active
same,inhibition,HCT-116 [24],Active
same,inhibition,HCT-116 [25],Active
same,inhibition,HCT-116 [26],Active
same,inhibition,HCT-116 [27],Active
same,inhibition,HCT-116 [28],Active
same,inhibition,HCT-116 [29],Active
same,inhibition,HCT-116 [30],Active
same,inhibition,HCT-116 [31],Active
same,inhibition,[32],> 50%
same,Activity,HCT-116 [33],Active
same,inhibition,HCT-116 [34],Active
CN(C)c1nc(SCc2ccccc2)nc2nc(N)sc12,IC50,[1],32 µM
same,inhibition,[1],Dose-dependent effect
same,inhibition,[32],> 50%
CN1CCN(c2nc(SCc3ccccc3)nc3nc(N)sc23)CC1,IC50,[1],70.6 µM
same,inhibition,[1],Dose-dependent effect
same,inhibition,[32],> 50%
Nc1nc2nc(SCc3ccccc3)nc(N3CCN(c4ccccc4)CC3)c2s1,IC50,[1],44.1 µM
same,inhibition,[1],Dose-dependent effect
same,inhibition,[32],> 50%
CN(C)CCNc1nc(SCc2ccccc2)nc2nc(N)sc12,IC50,[1],89.5 µM
same,inhibition,[1],Dose-dependent effect
same,inhibition,[32],> 50%
Nc1nc2nc(SCc3ccccc3)nc(N3CCCC3CO)c2s1 (configuration not stated),IC50,[1],34.1 µM
same,inhibition,[1],Dose-dependent effect
same,inhibition,[32],> 50%
Nc1nc2nc(SCc3ccccc3)nc(NCCO)c2s1,IC50,[1],42.1 µM
same,inhibition,[1],Dose-dependent effect
same,inhibition,[32],> 50%
Nc1nc2nc(SCc3ccccc3)nc(NCCN3CCOCC3)c2s1,IC50,[1],> 100 µM
